Data from ChEMBL document CHEMBL1140074, “Aminoacyl-anthraquinone conjugates as telomerase inhibitors: synthesis, biophysical and biological evaluation” (J Med Chem, 2008).

Key:
[1] = molecular target: DNA polymerase I, thermostable (Thermus aquaticus, UniProt P19821); assay: Inhibition of Taq polymerase
Outline: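 PCR with 2.5 ng pBR322 template and primers Tup/Tdown (0.5 µM) amplifying plasmid bases 906-1064. Compounds tested from 20 nM to 40 µM. Run 25 cycles of 94 °C, 65 °C and 72 °C (30 s each). Products resolved on 2% agarose in TBE and stained with ethidium bromide.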

HeLa = assay: Cytotoxicity against human HeLa cells expressing telomerase after 96 hrs by MTT assay; assay type: functional, cell-based
Outline: (§1)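 Cells grown in DMEM with 10% heat-inactivated FCS, penicillin/streptomycin, 37 °C, 5% CO2. Plated at 10000 cells/well and left overnight, then exposed to eight serial dilutions in triplicate for 96 h. MTT added to 0.8 mg/mL final for 2 h, formazan dissolved in DMSO, absorbance read at 540 nm. IC50 from sigmoidal dose-response fits.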

[2] = Cytotoxicity against human 293T cells expressing telomerase after 96 hrs by MTT assay; assay type: cell-based; details: HEK-293T; outline: as §1
[3] = molecular target: Telomerase reverse transcriptase (Homo sapiens, UniProt O14746); assay: Inhibition of telomerase in human JR8 cells by TRAP assay; assay type: cell-based
Outline: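 Telomerase source was a CHAPS lysate of exponentially growing JR8 cells (500 ng protein per reaction). Elongation 30 min at 30 °C, then 30 PCR cycles. Products run on 10% PAGE with phosphorimager read-out, in triplicate. Drug levels kept below those inhibiting Taq.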

Homo sapiens [4] = species on record: Homo sapiens; assay: Binding affinity to human telomeric DNA sequence assessed as stabilization of G-quadruplex at 10 uM by thermal denaturation
Outline: (§2)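 Fluorescence melting in a LightCycler of 0.25 µM telomeric oligonucleotide HTS (5'-FAM, 3'-methyl red) in LiP buffer (10 mM LiOH, 50 mM KCl, pH 7.4 with H3PO4). Samples were denatured at 95 °C for 5 min, then cooled and reheated at 0.5 °C/min in 1 °C steps with 2 min equilibration per step. Excitation 488 nm, emission 520 nm. ΔTm was taken relative to ligand-free DNA.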

Homo sapiens [5] = species on record: Homo sapiens; assay: Binding affinity to human telomeric DNA sequence assessed as stabilization of G-quadruplex at 1 uM by thermal denaturation; outline: as §2

Chain of Telomerase reverse transcriptase (O14746 whole entry): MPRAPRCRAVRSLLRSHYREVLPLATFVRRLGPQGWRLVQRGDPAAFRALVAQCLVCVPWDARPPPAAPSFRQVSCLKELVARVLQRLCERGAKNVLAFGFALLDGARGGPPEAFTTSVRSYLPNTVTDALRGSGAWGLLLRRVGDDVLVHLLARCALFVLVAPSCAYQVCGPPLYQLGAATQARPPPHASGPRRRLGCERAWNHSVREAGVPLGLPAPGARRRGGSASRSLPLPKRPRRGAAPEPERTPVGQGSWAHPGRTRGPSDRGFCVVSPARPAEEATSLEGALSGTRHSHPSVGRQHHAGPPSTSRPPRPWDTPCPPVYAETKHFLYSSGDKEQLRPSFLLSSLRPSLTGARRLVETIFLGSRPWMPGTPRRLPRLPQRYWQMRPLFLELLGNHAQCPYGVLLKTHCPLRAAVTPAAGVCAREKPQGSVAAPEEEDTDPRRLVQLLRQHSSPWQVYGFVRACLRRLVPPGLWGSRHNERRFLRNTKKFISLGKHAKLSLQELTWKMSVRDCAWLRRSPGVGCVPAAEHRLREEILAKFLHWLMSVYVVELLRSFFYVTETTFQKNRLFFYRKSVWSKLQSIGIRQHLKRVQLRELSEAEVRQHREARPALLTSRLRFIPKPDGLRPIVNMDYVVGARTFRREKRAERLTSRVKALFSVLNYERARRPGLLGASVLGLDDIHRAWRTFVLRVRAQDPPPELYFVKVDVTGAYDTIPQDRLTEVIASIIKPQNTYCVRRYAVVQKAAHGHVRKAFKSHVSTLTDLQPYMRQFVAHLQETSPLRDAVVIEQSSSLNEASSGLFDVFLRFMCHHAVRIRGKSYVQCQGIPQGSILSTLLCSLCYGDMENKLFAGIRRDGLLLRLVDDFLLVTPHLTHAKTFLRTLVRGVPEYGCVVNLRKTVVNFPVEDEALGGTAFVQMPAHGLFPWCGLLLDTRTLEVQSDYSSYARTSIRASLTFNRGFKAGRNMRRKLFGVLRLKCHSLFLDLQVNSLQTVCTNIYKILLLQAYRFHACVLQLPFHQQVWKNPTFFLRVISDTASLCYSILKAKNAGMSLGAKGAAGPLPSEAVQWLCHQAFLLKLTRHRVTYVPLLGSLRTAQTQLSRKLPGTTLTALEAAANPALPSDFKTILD
Chain of DNA polymerase I, thermostable (P19821 whole entry): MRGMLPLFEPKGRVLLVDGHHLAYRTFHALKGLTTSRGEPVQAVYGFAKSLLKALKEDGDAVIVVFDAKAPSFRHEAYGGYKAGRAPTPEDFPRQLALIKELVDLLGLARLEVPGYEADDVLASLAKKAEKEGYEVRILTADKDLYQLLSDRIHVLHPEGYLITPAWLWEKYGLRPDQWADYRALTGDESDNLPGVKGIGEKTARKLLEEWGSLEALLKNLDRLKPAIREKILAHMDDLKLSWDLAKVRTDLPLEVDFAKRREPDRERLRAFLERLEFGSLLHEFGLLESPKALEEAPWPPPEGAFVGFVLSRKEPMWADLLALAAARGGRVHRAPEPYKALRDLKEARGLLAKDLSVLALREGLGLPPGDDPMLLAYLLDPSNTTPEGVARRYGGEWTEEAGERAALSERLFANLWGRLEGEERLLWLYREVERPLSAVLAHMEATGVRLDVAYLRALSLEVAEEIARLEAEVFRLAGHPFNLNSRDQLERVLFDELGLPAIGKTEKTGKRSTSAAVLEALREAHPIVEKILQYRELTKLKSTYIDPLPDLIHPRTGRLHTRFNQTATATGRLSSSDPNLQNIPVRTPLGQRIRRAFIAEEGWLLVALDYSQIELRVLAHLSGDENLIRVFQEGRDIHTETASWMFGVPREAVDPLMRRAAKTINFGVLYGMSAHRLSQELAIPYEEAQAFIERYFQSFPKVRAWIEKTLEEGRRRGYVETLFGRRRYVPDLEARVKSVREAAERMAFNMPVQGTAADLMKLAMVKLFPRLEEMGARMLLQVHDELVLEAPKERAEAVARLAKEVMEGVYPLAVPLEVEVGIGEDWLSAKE

EC50 [1] | EC50 [3] | ΔTm (Homo sapiens [4]) | ΔTm (Homo sapiens [5]) | Structure (SMILES) | IC50 (HeLa) | IC50 [2]
10 µM | 0.8 µM | 17.2 °C | 6.6 °C | NCCCC[C@H](N)C(=O)NCCC(=O)Nc1ccc2c(c1)C(=O)c1ccc(NC(=O)CCNC(=O)[C@@H](N)CCCCN)cc1C2=O | 100 µM | > 100 µM
> 40 µM | 25 µM | 9.2 °C | 6.1 °C | C[C@H](N)C(=O)NCC(=O)Nc1ccc2c(c1)C(=O)c1ccc(NC(=O)CNC(=O)[C@H](C)N)cc1C2=O | 17 µM | 43 µM
> 40 µM | 3 µM | 14.7 °C | 5.2 °C | NCCCC[C@H](N)C(=O)NCCNC(=O)c1ccc2c(c1)C(=O)c1cc(C(=O)NCCNC(=O)[C@@H](N)CCCCN)ccc1C2=O | 84 µM | > 100 µM
10 µM | 1.2 µM | 23.4 °C | 11.3 °C | NCCC(=O)Nc1ccc2c(c1)C(=O)c1cc(NC(=O)CCN)ccc1C2=O | 57 µM | 79 µM
> 40 µM | 15 µM | 9 °C | 0.3 °C | C[C@H](N)C(=O)NCCC(=O)Nc1ccc2c(c1)C(=O)c1cc(NC(=O)CCNC(=O)[C@H](C)N)ccc1C2=O | 64 µM | > 100 µM
> 40 µM | 25 µM | 3.6 °C | 0.1 °C | NCC(=O)Nc1ccc2c(c1)C(=O)c1ccc(NC(=O)CN)cc1C2=O | 76 µM | > 100 µM
10 µM | 0.8 µM | 15.9 °C | 7.9 °C | NCCCC[C@H](N)C(=O)NCCNC(=O)c1ccc2c(c1)C(=O)c1ccc(C(=O)NCCNC(=O)[C@@H](N)CCCCN)cc1C2=O | 100 µM | > 100 µM

Continued, molecule first:

Structure (SMILES) | EC50 [1] | EC50 [3] | ΔTm (Homo sapiens [4]) | ΔTm (Homo sapiens [5]) | IC50 (HeLa) | IC50 [2]
NCCC(=O)Nc1ccc2c(c1)C(=O)c1ccc(NC(=O)CCN)cc1C2=O | > 40 µM | 1.25 µM | 18.1 °C | 9.1 °C | > 100 µM | > 100 µM
NCCNC(=O)c1ccc2c(c1)C(=O)c1ccc(C(=O)NCCN)cc1C2=O | 20 µM | 5 µM | 9 °C | 2 °C | 40 µM | 86 µM
N=C(N)NCCC[C@H](N)C(=O)NCCNC(=O)c1ccc2c(c1)C(=O)c1ccc(C(=O)NCCNC(=O)[C@@H](N)CCCNC(=N)N)cc1C2=O | 10 µM | 1.5 µM | 16.4 °C | 5.2 °C | 85 µM | > 100 µM
O=C(CNC(=O)[C@@H]1CCCN1)Nc1ccc2c(c1)C(=O)c1ccc(NC(=O)CNC(=O)[C@@H]3CCCN3)cc1C2=O | > 40 µM | 10 µM | 15.6 °C | 6.1 °C | 33 µM | > 100 µM
NCC(=O)NCC(=O)Nc1ccc2c(c1)C(=O)c1ccc(NC(=O)CNC(=O)CN)cc1C2=O | > 40 µM | 5 µM | 8.6 °C | 0.4 °C | 39 µM | > 100 µM
CC[C@H](C)[C@H](N)C(=O)NCC(=O)Nc1ccc2c(c1)C(=O)c1ccc(NC(=O)CNC(=O)[C@@H](N)[C@@H](C)CC)cc1C2=O | > 40 µM | 25 µM | 4.3 °C | 0.8 °C | 18 µM | 42 µM
NCCCC[C@H](N)C(=O)NCCC(=O)Nc1ccc2c(c1)C(=O)c1cc(NC(=O)CCNC(=O)[C@@H](N)CCCCN)ccc1C2=O | 2.5 µM | 1.5 µM | 17 °C | 3 °C | > 100 µM | > 100 µM
NCCNC(=O)c1ccc2c(c1)C(=O)c1cc(C(=O)NCCN)ccc1C2=O | > 40 µM | 15 µM | 12.9 °C | 3.3 °C | 100 µM | 100 µM
